# Measurements reported in ChEMBL document CHEMBL3853270, “Influence of Birch Bark Triterpenes on Keratinocytes and Fibroblasts from Diabetic and Nondiabetic Donors” (2016).
# The source made the active and inactive calls. No cut-off for these calls is given here.
# Assays:
# Type in all cases: functional
# Keratinocyte [1] = assay: Effect on antioxidant related gene expression in non-diabetic young human primary keratinocytes assessed as SOD2 mRNA levels at 1.96 uM after 6 hrs by qPCR analysis
# Keratinocyte [2] = assay: Effect on chemokines related gene expression in non-diabetic adult human primary keratinocytes assessed as CXCL10 mRNA levels at 1.96 uM after 6 hrs by qPCR analysis
# Keratinocyte [3] = assay: Effect on growth factor related gene expression in non-diabetic adult human primary keratinocytes assessed as VEGFA mRNA levels at 1.96 uM after 6 hrs by qPCR analysis
# Method in brief: (§1)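 Primary human keratinocytes (nondiabetic young or adult, diabetic adult donors) were exposed to compound for 6 h, with 0.1% DMSO as solvent control. Total RNA came from 400 000 cells per sample and was assayed on a Fluidigm Biomark high-throughput qPCR chip. Results are fold change vs solvent control, from 2−4 independent experiments on two donors per group, with SD. Groups were compared by one-way ANOVA with Bonferroni post-test.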
# Keratinocyte [4] = assay: Effect on AQP3 mRNA expression levels in non-diabetic adult human primary keratinocytes at 1.96 uM after 6 hrs by qPCR analysis
# Method in brief: (§2)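 Primary keratinocytes from nondiabetic young and adult and diabetic adult donors; 400 000 cells per sample, 6 h exposure at 1.96 or 9.81 μM. RNA extracted and read on a high-throughput qPCR chip. Results are fold change versus 0.1% DMSO solvent control from 5−7 independent experiments over two donors per group, SD, one-way ANOVA with Bonferroni post-test.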
# Keratinocyte [5] = assay: Effect on pro-inflammatory related gene expression in diabetic adult human primary keratinocytes assessed as IL1R1 mRNA levels at 1.96 uM after 6 hrs by qPCR analysis
# Keratinocyte [6] = assay: Effect on cellular connection related gene expression in non-diabetic young human primary keratinocytes assessed as CLDN4 mRNA levels at 9.81 uM after 6 hrs by qPCR analysis
# Keratinocyte [7] = assay: Effect on chemokines related gene expression in non-diabetic young human primary keratinocytes assessed as IL8 mRNA levels at 9.81 uM after 6 hrs by qPCR analysis; method in brief: as §1
# Keratinocyte [8] = assay: Effect on growth factor related gene expression in non-diabetic adult human primary keratinocytes assessed as VEGFA mRNA levels at 9.81 uM after 6 hrs by qPCR analysis; method in brief: as §1
# Keratinocyte [9] = assay: Effect on MMP1 mRNA expression levels in non-diabetic adult human primary keratinocytes at 9.81 uM after 6 hrs by qPCR analysis; method in brief: as §2
# Keratinocyte [10] = assay: Effect on growth factor related gene expression in diabetic adult human primary keratinocytes assessed as GDF15 mRNA levels at 9.81 uM after 6 hrs by qPCR analysis; method in brief: as §1
# Fibroblast [11] = assay: Effect on antiinflammatory related gene expression in non-diabetic adult human primary fibroblasts assessed as SOCS3 mRNA levels at 9.81 uM after 6 hrs by qPCR analysis
# Method in brief: (§3)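 Primary dermal fibroblasts from one nondiabetic young, one nondiabetic adult and one diabetic adult donor; 320 000 cells per sample, 6 h at 1.96 or 9.81 μM. RNA measured on a high-throughput qPCR chip. Fold change versus 0.1% DMSO control, four independent experiments, SD, one-way ANOVA with Bonferroni post-test.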
# Fibroblast [12] = assay: Effect on MMP1 mRNA expression levels in non-diabetic young human primary fibroblasts at 1.96 uM after 6 hrs by qPCR analysis; method in brief: as §3
# Fibroblast [13] = assay: Effect on pro-inflammatory related gene expression in non-diabetic adult human primary fibroblasts assessed as PTGS2 mRNA levels at 1.96 uM after 6 hrs by qPCR analysis
# Fibroblast [14] = assay: Effect on growth factor related gene expression in non-diabetic adult human primary fibroblasts assessed as GDF15 mRNA levels at 9.81 uM after 6 hrs by qPCR analysis
# Method in brief: (§4)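 Primary human dermal fibroblasts (young or adult nondiabetic, adult diabetic donor) were treated for 6 h against a 0.1% DMSO solvent control. RNA from 320 000 cells per sample was measured by Fluidigm Biomark high-throughput qPCR. Values are fold change relative to solvent control, from four independent experiments, with SD. One-way ANOVA with Bonferroni post-test was applied.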
# Fibroblast [15] = assay: Effect on MMP1 mRNA expression levels in non-diabetic adult human primary fibroblasts at 9.81 uM after 6 hrs by qPCR analysis; method in brief: as §3
# Fibroblast [16] = assay: Effect on chemokines related gene expression in diabetic adult human primary fibroblasts assessed as CCL2 mRNA levels at 1.96 uM after 6 hrs by qPCR analysis
# Fibroblast [17] = assay: Effect on pro-inflammatory related gene expression in diabetic adult human primary fibroblasts assessed as PTGS2 mRNA levels at 9.81 uM after 6 hrs by qPCR analysis
# Fibroblast [18] = assay: Effect on transcription factor related gene expression in diabetic adult human primary fibroblasts assessed as JUN mRNA levels at 9.81 uM after 6 hrs by qPCR analysis
# Fibroblast [19] = assay: Effect on antioxidant related gene expression in diabetic adult human primary fibroblasts assessed as NFE2L2 mRNA levels at 1.96 uM after 6 hrs by qPCR analysis
# Fibroblast [20] = assay: Effect on growth factors related gene expression in non-diabetic adult human primary fibroblasts assessed as FGF2 mRNA levels at 1.96 uM after 6 hrs by qPCR analysis; method in brief: as §4
# Fibroblast [21] = assay: Effect on growth factors related gene expression in non-diabetic young human primary fibroblasts assessed as FGF2 mRNA levels at 9.81 uM after 6 hrs by qPCR analysis; method in brief: as §4
# Fibroblast [22] = assay: Effect on growth factors related gene expression in non-diabetic adult human primary fibroblasts assessed as FGF2 mRNA levels at 9.81 uM after 6 hrs by qPCR analysis; method in brief: as §4
# Fibroblast [23] = assay: Effect on adhesion molecules related gene expression in diabetic adult human primary fibroblasts assessed as ICAM1 mRNA levels at 1.96 uM after 6 hrs by qPCR analysis
# Method in brief: (§5)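 Dermal fibroblasts from nondiabetic adult and diabetic adult donors, exposed for 6 h at 1.96 or 9.81 μM. ICAM-1 and VCAM-1 mRNA measured by standard qRT-PCR, n = 3. Fold change versus 0.1% DMSO control, SD, one-way ANOVA with Bonferroni post-test.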
# Fibroblast [24] = assay: Effect on adhesion molecules related gene expression in non-diabetic adult human primary fibroblasts assessed as VCAM1 mRNA levels at 1.96 uM after 6 hrs by qPCR analysis; method in brief: as §5
# [25] = Effect on wound healing activity in diabetic adult human primary keratinocytes assessed as upregulation of RANTES protein levels at 1.96 uM after 24 hrs by bead-based suspension array analysis; details: Keratinocyte
# [26] = Effect on wound healing activity in diabetic adult human primary keratinocytes assessed as upregulation of MIF protein levels at 1.96 uM after 24 hrs by bead-based suspension array analysis; details: Keratinocyte
# [27] = Effect on wound healing activity in non-diabetic adult human primary fibroblasts assessed as upregulation of MIF protein levels at 1.96 uM after 24 hrs by bead-based suspension array analysis; details: Fibroblast
# Keratinocyte [28] = assay: Effect on actin cytoskeleton in human diabetic primary keratinocytes assessed as formation of cellular protrusions at 10 nM after 2 hrs by rhodamine phalloidin-staining based fluorescence microscopic analysis
# Method in brief: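 Subconfluent cells on glass coverslips, collagen type I coated for fibroblasts; keratinocytes starved 2 days before stimulation. Exposure 2 h, then rhodamine-phalloidin staining (1:25 in PBS) and fluorescence microscopy. Controls were DMSO as solvent and PDGF (fibroblasts) or CNF1 (keratinocytes). Where used, p38-MAPK inhibitor LN 950 (100 nM) was added 30 min beforehand.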
compound,measurement,setting,value
C=C(C)[C@@H]1CC[C@]2(CO)CC[C@]3(C)[C@H](CC[C@@H]4[C@@]5(C)CC[C@H](O)C(C)(C)[C@@H]5CC[C@]43C)[C@@H]12 [BETULIN],fold change (FC),Keratinocyte [1],1.3
same,fold change (FC),Keratinocyte [2],2.9
same,fold change (FC),Keratinocyte [3],1.3
same,fold change (FC),Keratinocyte [4],0.8
same,fold change (FC),Keratinocyte [5],0.8
same,fold change (FC),Keratinocyte [6],1.9
same,fold change (FC),Keratinocyte [7],21.8
same,fold change (FC),Keratinocyte [8],1.7
same,fold change (FC),Keratinocyte [9],1
same,fold change (FC),Keratinocyte [10],2.5
same,fold change (FC),Fibroblast [11],24.6
same,fold change (FC),Fibroblast [12],0.8
same,fold change (FC),Fibroblast [13],146
same,fold change (FC),Fibroblast [14],3.2
same,fold change (FC),Fibroblast [15],2.3
same,fold change (FC),Fibroblast [16],3.7
same,fold change (FC),Fibroblast [17],2.9
same,fold change (FC),Fibroblast [18],1.2
same,fold change (FC),Fibroblast [19],1.8
same,fold change (FC),Fibroblast [20],2.9
same,fold change (FC),Fibroblast [21],1.8
same,fold change (FC),Fibroblast [22],3.4
same,fold change (FC),Fibroblast [23],6.3
same,fold change (FC),Fibroblast [24],63
same,Activity,[25],Active
same,Activity,[26],Active
same,Activity,[27],Active
same,Activity,Keratinocyte [28],Active
